Experimental data published in ChEMBL document CHEMBL1275288, “Effect of milrinone analogues on intracellular calcium increase in single living H9C2 cardiac cells” (Eur J Med Chem, 2010).

Tests used:
H9c2 [1] = experiment: Increase in cytoplasmic intracellular calcium level in differentiated rat H9c2 cells depolarized through 60 mM KCl application in presence of extracellular calcium assessed as cells that prolonged KCl-dependent intracellular [Ca2+] transient at 10 uM by Fura-2-AM dye based epifluorescent microscopy; format: functional
How it was run: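 Differentiated H9C2 cardiomyocytes (10 nM retinoic acid daily, 1% FCS) loaded with Fura 2-AM for 40 min, then 15 min at 37 °C in NES. Depolarized with 60 mM KCl in NES with extracellular Ca2+. 10 µM compound given within 30 s after start of the KCl-dependent plateau. Ratio imaging at 340/380 nm excitation, 510 nm emission. Scored as percent of tested cells (n per compound) with prolonged transient.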

H9c2 [2] = experiment: Cytotoxicity against differentiated rat H9c2 cells assessed as reduction in cell viability at 10 uM after 24 hrs by MTT assay; format: cell-based; settings: h9c2, 24 h
How it was run: (§1)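 H9C2 rat embryonic ventricular cell line, grown subconfluent in DMEM-F12 with 10% heat-inactivated FBS; differentiated cells obtained in 1% FCS medium with 10 nM retinoic acid added daily with medium renewal. Cells, undifferentiated or differentiated, exposed 24 h to 10 nM, 1, 10 or 100 µM compound; viability by MTT reduction to formazan, optical density at 570 nm, expressed as percent of control.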

H9c2 [3] = experiment: Increase in cytoplasmic intracellular calcium level in differentiated rat H9c2 cells at 10 uM by Fura-2-AM dye based epifluorescent microscopy; format: functional
How it was run: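 Retinoic acid (10 nM, daily)-differentiated H9C2 cells loaded 40 min with Fura 2-AM, washed in NES, held 15 min at 37 °C for dye de-esterification. Cells stimulated directly with 10 µM compound; single living cells imaged by epifluorescence microscopy, excitation 340/380 nm, emission 510 nm, whole-cell fluorescence ratio. Minimum 10, maximum 25 cells per compound; percentage of cells showing basal [Ca2+]i increase.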

H9c2 [4] = experiment: Cytotoxicity against differentiated rat H9c2 cells assessed as reduction in cell viability at 10 nM after 24 hrs by MTT assay; format: cell-based; settings: h9c2, 24 h, 0.01 µM; how it was run: as §1
H9c2 [5] = experiment: Cytotoxicity against differentiated rat H9c2 cells assessed as reduction in cell viability at 100 uM after 24 hrs by MTT assay; format: cell-based; settings: h9c2, 24 h; how it was run: as §1
H9c2 [6] = experiment: Toxicity against undifferentiated rat H9c2 cells assessed as reduction in cell viability at 100 uM after 24 hrs by MTT assay; format: cell-based; settings: h9c2, 24 h; how it was run: as §1
H9c2 [7] = experiment: Cytotoxicity against differentiated rat H9c2 cells assessed as reduction in cell viability at 1 uM after 24 hsr by MTT assay; format: cell-based; settings: h9c2, 1 µM; how it was run: as §1

| SMILES | Activity (H9c2 [1]) [%] | Activity (H9c2 [2]) [%] | Activity (H9c2 [3]) [%] | Activity (H9c2 [4]) [%] | Activity (H9c2 [5]) [%] | Activity (H9c2 [6]) [%] | Activity (H9c2 [7]) [%] |
| --- | --- | --- | --- | --- | --- | --- | --- |
| Cc1ccc(C#N)c(=O)[nH]1 | 45 | 75 | 78 | 90 | 50 | 50 | 90 |
| Cc1[nH]c(=O)c(C#N)cc1C(=O)OCCSc1nc2ccccc2s1 | 0 | – | – | – | – | – | – |
| Cc1[nH]c(=O)c(C#N)cc1C(=O)OCc1ccccc1 | 0 | – | – | – | – | – | – |
| CCOC(=O)N1CCC(NC(=O)c2cc(C#N)c(=O)[nH]c2C)CC1 | 25 | 75 | – | 90 | 50 | 20 | 90 |
| Cc1[nH]c(=O)c(C#N)cc1-c1ccncc1 [MILRINONE] | 50 | 75 | – | 90 | 50 | – | 90 |
| CCOC(=O)c1cc(C#N)c(=O)[nH]c1C | 0 | – | – | – | – | – | – |
| Cc1[nH]c(=O)c(C#N)cc1C(=O)OCCSc1ccccn1 | 0 | – | – | – | – | – | – |
| CCC(NC(=O)c1cc(C#N)c(=O)[nH]c1C)c1ccccc1 (centres undefined) | 30 | 75 | – | 90 | 50 | 50 | 90 |
| Cc1[nH]c(=O)c(C#N)cc1C(=O)O | 0 | – | – | – | – | – | – |
| Cc1[nH]c(=O)c(C#N)cc1C(=O)NCc1ccccc1 | 40 | 75 | – | 90 | – | 20 | – |
| Cc1[nH]c(=O)c(C#N)cc1C(=O)NC(C)c1ccccc1 (centres undefined) | 0 | – | – | – | – | – | – |
